# Test results reported in ChEMBL document CHEMBL4330142, “Eupatoriopicrin Inhibits Pro-inflammatory Functions of Neutrophils via Suppression of IL-8 and TNF-alpha Production and p38 and ERK 1/2 MAP Kinases” (J Nat Prod, 2019).
# Activity calls are given as the source filed them. No cut-off for these calls is given here.
# Assays:
# Neutrophil [1] = assay: Inhibition of LPS-stimulated TNFalpha production in human neutrophils at 2.5 uM after 24 hrs by ELISA; assay type: functional, cell-based
# Method in brief: (§1)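 Human neutrophils were preincubated with compound, then LPS-stimulated. TNF-α in the culture medium was measured by ELISA 24 h after LPS. Three separate experiments used neutrophils from independent donors, each assayed in duplicate; mean ± SEM; Dunnett's test versus the stimulated control.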
# [2] = Anti-inflammatory activity in human PMN assessed as inhibition of fMLP/cytochalasin A-induced CD11b/CD18 expression by measuring CD11b/CD18 expression level at 2.5 uM preincubated for 30 mins followed by fMLP/cytochalasin A addition and measured after 30 mins by flow cytometry relative to control; assay type: functional; design: scale not given: the % may be the effect or the level left
# Method in brief: (§2)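 Neutrophils preincubated with compound before stimulation with cytochalasin A combined with f-MLP; surface CD11b expression read by flow cytometry. Compounds from 10 mM DMSO stock diluted in buffer or RPMI 1640. Mean ± SEM of three experiments on neutrophils from independent donors, Dunnett's post hoc test versus stimulated control.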
# Neutrophil [3] = assay: Inhibition of LPS-induced delay of apoptosis in human neutrophils assessed as late apoptotic cells at 2.5 uM preincubated for 1 hr followed by LPS stimulation and measured after 24 hrs by Annexin V-FITC/propidium iodide staining based flow cytometry (reference value: 9.5 +/- 1.8%); assay type: functional; design: scale not given: the % may be the effect or the level left
# [4] = Anti-inflammatory activity in human PMN assessed as inhibition of fMLP/cytochalasin A-induced CD11b/CD18 expression by measuring CD11b/CD18 expression level at 50 uM preincubated for 30 mins followed by fMLP/cytochalasin A addition and measured after 30 mins by flow cytometry relative to control; assay type: functional; design: scale not given: the % may be the effect or the level left; method in brief: as §2
# Neutrophil [5] = assay: Inhibition of LPS-induced delay of apoptosis in human neutrophils assessed as viable cells at 2.5 uM preincubated for 1 hr followed by LPS stimulation and measured after 24 hrs by Annexin V-FITC/propidium iodide staining based flow cytometry (reference value: 75.4 +/- 1.1%); assay type: functional; details: read-out: Activity
# Neutrophil [6] = assay: Inhibition of LPS-induced delay of apoptosis in human neutrophils assessed as necrotic cells at 2.5 uM preincubated for 1 hr followed by LPS stimulation and measured after 24 hrs by Annexin V-FITC/propidium iodide staining based flow cytometry (reference value: 2.1 +/- 0.4%); assay type: functional; design: scale not given: the % may be the effect or the level left
# Neutrophil [7] = assay: Inhibition of LPS-stimulated TNFalpha production in human neutrophils at 50 uM after 24 hrs by ELISA; assay type: functional, cell-based; method in brief: as §1
# Neutrophil [8] = assay: Inhibition of fMLP/cytochalasin A-stimulated elastase release in human neutrophils assessed as elastase level at 50 uM preincubated for 15 mins followed by fMLP/cytochalasin A stimulation and measured after 15 mins by SAAVNA substrate based spectrophotometric method (reference value: 100%); design: scale not given: the % may be the effect or the level left
# Neutrophil [9] = assay: Inhibition of LPS-stimulated IL-8 production in human neutrophils at 2.5 uM after 24 hrs by ELISA; assay type: functional, cell-based
# Neutrophil [10] = assay: Inhibition of LPS-induced delay of apoptosis in human neutrophils assessed as early apoptotic cells at 2.5 uM preincubated for 1 hr followed by LPS stimulation and measured after 24 hrs by Annexin V-FITC/propidium iodide staining based flow cytometry (reference value: 13 +/- 1.9%); assay type: functional; design: scale not given: the % may be the effect or the level left
# Homo sapiens = species on record: Homo sapiens; assay: Anti-inflammatory activity in human PMN assessed as inhibition of fMLP/cytochalasin A-induced CD11b/CD18 expression at 2.5 uM preincubated for 30 mins followed by fMLP/cytochalasin A addition and measured after 30 mins by flow cytometry; assay type: functional
# Method in brief: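 Freshly isolated human PMNs were preincubated with compound, then stimulated with cytochalasin A plus f-MLP. Surface CD11b was read by FACS relative to the stimulated control. Three separate experiments used neutrophils from independent donors; mean ± SEM. Compounds came from 10 mM DMSO stocks diluted in Ca2+-free HBSS/PBS pH 7.4 or RPMI 1640.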
SMILES,inhibition (Neutrophil [1]),Activity [2],Activity (Neutrophil [3]),Activity [4],viability at 2.5 µM (Neutrophil [5]),Activity (Neutrophil [6]),inhibition (Neutrophil [7]),Activity (Neutrophil [8]),inhibition (Neutrophil [9]),Activity (Neutrophil [10]),inhibition (Homo sapiens)
CC[C@H]1OC(=O)[C@H](C)[C@@H](O[C@H]2C[C@@](C)(OC)[C@@H](O)[C@H](C)O2)[C@H](C)[C@@H](O[C@@H]2O[C@H](C)C[C@H](N(C)C)[C@H]2O)[C@](C)(OC)C[C@@H](C)C(=O)[C@H](C)[C@@H](O)[C@]1(C)O [CLARITHROMYCIN],inactive,67.7%,13.3%,31.5%,49.8%,1.1%,Active,39%,Active,33.7%,–
O=c1c(O)c(-c2ccc(O)c(O)c2)oc2cc(O)cc(O)c12 [QUERCETIN],inactive,–,15.4%,–,58.8%,1%,Active,26.6%,–,27%,inactive
